Common to all, as to format: functional
Assay [1] relates to Staphylococcus aureus. Briefly: Antimicrobial activity against community-acquired methicillin-resistant Staphylococcus aureus by broth microdilution method in presence of 50% human serum. The method, boiled down:
(§1)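 Broth microdilution per CLSI, in duplicate, with 50% human serum added. Mueller-Hinton broth with 50 mg/liter calcium and 12.5 mg/liter magnesium. Run on 20 randomly chosen isolates, 10 CA-MRSA and 10 HA-MRSA.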

The test system of assay [2] is Staphylococcus aureus. The experiment in a line: Bactericidal activity against community-acquired methicillin-resistant Staphylococcus aureus by broth microdilution method. Particulars: for MBC: Staphylococcus aureus. The method, boiled down:
(§2)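 MBC read after CLSI broth microdilution in duplicate. Mueller-Hinton broth with 25 mg/liter calcium and 12.5 mg/liter magnesium; for daptomycin, 50 mg/liter calcium. 5-μl aliquots from clear wells were plated onto tryptic soy agar.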
On the technique in general: Broth dilution looks for growth in wells or tubes with falling amounts of substance.

Assay [3] has as its system Staphylococcus aureus. The experiment in a line: Bactericidal activity against community-acquired methicillin-resistant Staphylococcus aureus selected at 4 times MIC after 24 hrs by time kill analysis in presence of 50% human serum. The method, boiled down: (§3)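 Time-kill in triplicate on four randomly selected isolates per group. Start inoculum ~10^6 CFU/ml, drug at 4× MIC; serum arm has 50% human serum. Sampled over 0–24 h, diluted in cold 0.9% NaCl, spiral-plated; detection limit 2 log10 CFU/ml. Bactericidal means ≥3-log10 reduction. T99.9 by linear regression or visual inspection.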

Assay [4] has as its system Staphylococcus aureus. Briefly: Antimicrobial activity against hospital-acquired methicillin-resistant Staphylococcus aureus by broth microdilution method in presence of 50% human serum. The method, boiled down:
as §1

For assay [5], the system named is Staphylococcus aureus. Briefly: Bactericidal activity against community-acquired methicillin-resistant Staphylococcus aureus by broth microdilution method in presence of 50% human serum. The method, boiled down:
(§4)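 MBC with 50% human serum on 10 CA-MRSA and 10 HA-MRSA isolates. Mueller-Hinton broth with 50 mg/liter calcium and 12.5 mg/liter magnesium. Aliquots from clear wells were plated onto tryptic soy agar.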

In assay [6] the test system is Staphylococcus aureus. The experiment in a line: Bactericidal activity against hospital-acquired methicillin-resistant Staphylococcus aureus selected at 4 times MIC after 24 hrs by time kill analysis. The method, boiled down:
as §3

The subject of assay [7] is Staphylococcus aureus. The experiment in a line: Bactericidal activity against hospital-acquired methicillin-resistant Staphylococcus aureus by broth microdilution method in presence of 50% human serum. The method, boiled down: as §4
Assay [8] concerns Staphylococcus aureus. The experiment in a line: Bactericidal activity against hospital-acquired methicillin-resistant Staphylococcus aureus selected at 4 times MIC after 24 hrs by time kill analysis in presence of 50% human serum. The method, boiled down:
as §3

The test system of assay [9] is Staphylococcus aureus. The experiment in a line: Bactericidal activity against community-acquired methicillin-resistant Staphylococcus aureus selected at 4 times MIC after 24 hrs by time kill analysis. The method, boiled down: as §3
Assay [10] concerns Staphylococcus aureus. Briefly: Antimicrobial activity against hospital-acquired methicillin-resistant Staphylococcus aureus by broth microdilution method. The method, boiled down: (§5)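 Broth microdilution in duplicate per CLSI guidelines on clinical CA-/HA-MRSA isolates (100 each, Detroit Medical Center). Mueller-Hinton broth with 25 mg/liter calcium and 12.5 mg/liter magnesium; for daptomycin, 50 mg/liter calcium and 12.5 mg/liter magnesium.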

The subject of assay [11] is Staphylococcus aureus. Briefly: Antimicrobial activity against community-acquired methicillin-resistant Staphylococcus aureus by broth microdilution method. The method, boiled down:
as §5

In assay [12] the test system is Staphylococcus aureus. The experiment in a line: Bactericidal activity against hospital-acquired methicillin-resistant Staphylococcus aureus by broth microdilution method. Particulars: for MBC: Staphylococcus aureus. The method, boiled down:
as §2

In assay [13] the test system is Staphylococcus aureus. The experiment in a line: Bactericidal activity against hospital-acquired methicillin-resistant Staphylococcus aureus selected at 0.5 times MIC after 24 hrs by time kill analysis. The method, boiled down: (§6)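 Time-kill at 0.5× or 1× MIC, alone and combined with tobramycin. Start inoculum ~10^6 CFU/ml, triplicate, sampled over 0–24 h and spiral-plated; detection limit 2 log10 CFU/ml. Bactericidal means ≥3-log10 CFU/ml reduction. Synergy means ≥2-log10 more killing at 24 h than the best single drug.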

In assay [14] the test system is Staphylococcus aureus. The experiment in a line: Bactericidal activity against community-acquired methicillin-resistant Staphylococcus aureus selected at MIC after 24 hrs by time kill analysis. The method, boiled down: as §6
Assay [15] deals with Staphylococcus aureus. The experiment in a line: Bactericidal activity against hospital-acquired methicillin-resistant Staphylococcus aureus selected at MIC after 24 hrs by time kill analysis. The method, boiled down: as §6
Assay [16] has as its system Staphylococcus aureus. Briefly: Bactericidal activity against community-acquired methicillin-resistant Staphylococcus aureus selected at 0.5 times MIC after 24 hrs by time kill analysis. The method, boiled down: as §6

Converted amounts (≈) assume the structure as drawn.

A word on the MIC50: it is an inhibitory concentration at the 50% level, which refers to growth in some studies and to a panel of isolates in others. Broadly, the MIC90 is the lowest concentration that inhibits either 90% of growth or 90% of the strains tested, depending on the study. In general, MBC refers to the smallest concentration meeting the test's criterion for killing. Consider `CCCCCCCCCC(=O)N[C@@H](Cc1c[nH]c2ccccc12)C(=O)N[C@H](CC(N)=O)C(=O)N[C@@H](CC(=O)O)C(=O)N[C@@H]1C(=O)NCC(=O)N[C@@H](CCCN)C(=O)N[C@@H](CC(=O)O)C(=O)N[C@H](C)C(=O)N[C@@H](CC(=O)O)C(=O)NCC(=O)N[C@H](CO)C(=O)N[C@@H]([C@H](C)CC(=O)O)C(=O)N[C@@H](CC(=O)c2ccccc2N)C(=O)O[C@@H]1C`, for which the MIC50 turned out to be 1 µg/mL in the assay on Staphylococcus aureus [1], 0.5 µg/mL with Staphylococcus aureus [4], 0.25 µg/mL (≈ 0.154 µM) in the assay with Staphylococcus aureus [10] and 0.25 µg/mL (≈ 0.154 µM) with Staphylococcus aureus [11]. For the same molecule, the MIC90 with Staphylococcus aureus [1] amounted to 1 µg/mL; in the assay on Staphylococcus aureus [4], 1 µg/mL; in the assay on Staphylococcus aureus [10], 0.5 µg/mL (≈ 0.309 µM); in the assay on Staphylococcus aureus [11], 0.5 µg/mL (≈ 0.309 µM). Besides, the MBC50 was 0.25 µg/mL (≈ 0.154 µM) in the assay with Staphylococcus aureus [2], 1 µg/mL in the assay with Staphylococcus aureus [5], 1 µg/mL with Staphylococcus aureus [7] and 0.25 µg/mL (≈ 0.154 µM) against Staphylococcus aureus [12]. Moreover, the MBC90 against Staphylococcus aureus [2] worked out at 0.5 µg/mL (≈ 0.309 µM); in the assay on Staphylococcus aureus [5], 1 µg/mL; with Staphylococcus aureus [7], 1 µg/mL; against Staphylococcus aureus [12], 1 µg/mL (≈ 0.617 µM). In addition, the MBC against Staphylococcus aureus [2] turned out to be 0.125 µg/mL (≈ 0.0771 µM); in the assay with Staphylococcus aureus [5] (Staphylococcus aureus), 0.5 µg/mL; in the assay with Staphylococcus aureus [7] (Staphylococcus aureus) it was 0.5 µg/mL; against Staphylococcus aureus [12], 0.125 µg/mL (≈ 0.0771 µM). Also, the T99.9% turned out to be 2.2 h in the assay with Staphylococcus aureus [3], 1.6 h with Staphylococcus aureus [6], 2.1 h in the assay on Staphylococcus aureus [8] and 1.6 h with Staphylococcus aureus [9].
As for `Nc1nc(/C(=N/O)C(=O)N[C@@H]2C(=O)N3C(C(=O)O)=C(/C=C4\CCN([C@@H]5CCNC5)C4=O)CS[C@H]23)ns1` [CEFTOBIPROLE], the MBC50 with Staphylococcus aureus [2] and in the assay on Staphylococcus aureus [12] was 2 µg/mL (≈ 3.74 µM) throughout. Also, the MBC90 in the assay with Staphylococcus aureus [2] and against Staphylococcus aureus [12] was 4 µg/mL (≈ 7.48 µM) each time. Also, the MBC with Staphylococcus aureus [2] and in the assay with Staphylococcus aureus [12] was 0.5 µg/mL (≈ 0.935 µM) throughout. Moreover, the T99.9% with Staphylococcus aureus [13] is 14.2 h; in the assay with Staphylococcus aureus [14], 8.6 h; in the assay with Staphylococcus aureus [6], 11.8 h; in the assay with Staphylococcus aureus [15] it was 8.6 h; in the assay on Staphylococcus aureus [16] it was 14.2 h; in the assay with Staphylococcus aureus [9], 8 h. In addition, the MIC50 in the assay with Staphylococcus aureus [10] and against Staphylococcus aureus [11] was 1 µg/mL (≈ 1.87 µM) in each case. Further, the MIC90 against Staphylococcus aureus [10] and against Staphylococcus aureus [11] was 2 µg/mL (≈ 3.74 µM) each time.
In the assay on Staphylococcus aureus [2], `CC(=O)NC[C@H]1CN(c2ccc(N3CCOCC3)c(F)c2)C(=O)O1` [LINEZOLID] registered an MBC50 of 8 µg/mL (≈ 23.7 µM), an MBC90 of 32 µg/mL (≈ 94.9 µM) and an MBC of 2 µg/mL (≈ 5.93 µM). Further, in the assay with Staphylococcus aureus [10], the MIC50 amounted to 2 µg/mL (≈ 5.93 µM) and the MIC90 came to 4 µg/mL (≈ 11.9 µM). In the assay on Staphylococcus aureus [11], the MIC50 came out at 2 µg/mL (≈ 5.93 µM) and the MIC90 is 4 µg/mL (≈ 11.9 µM). Moreover, in the assay with Staphylococcus aureus [12], the MBC50 is 16 µg/mL (≈ 47.4 µM), the MBC90 is 64 µg/mL (≈ 190 µM) and the MBC amounted to 1 µg/mL (≈ 2.96 µM).
In the assay on Staphylococcus aureus [2], `CN[C@H](CC(C)C)C(=O)N[C@H]1C(=O)N[C@@H](CC(N)=O)C(=O)N[C@H]2C(=O)N[C@H]3C(=O)N[C@H](C(=O)N[C@H](C(=O)O)c4cc(O)cc(O)c4-c4cc3ccc4O)[C@H](O)c3ccc(c(Cl)c3)Oc3cc2cc(c3O[C@@H]2O[C@H](CO)[C@@H](O)[C@H](O)[C@H]2O[C@H]2C[C@](C)(N)[C@H](O)[C@H](C)O2)Oc2ccc(cc2Cl)[C@H]1O` [VANCOMYCIN] showed an MBC50 of 1 µg/mL (≈ 0.69 µM), an MBC90 of 2 µg/mL (≈ 1.38 µM) and an MBC of 0.5 µg/mL (≈ 0.345 µM). In the assay with Staphylococcus aureus [6], this molecule had a T99.9% of 8.6 h. The same molecule returned a T99.9% with Staphylococcus aureus [9] of 8.6 h. In the assay with Staphylococcus aureus [10], this molecule showed an MIC50 of 1 µg/mL (≈ 0.69 µM) and an MIC90 of 2 µg/mL (≈ 1.38 µM). Besides, in the assay on Staphylococcus aureus [11], the MIC50 came out at 1 µg/mL (≈ 0.69 µM) and the MIC90 came out at 1 µg/mL (≈ 0.69 µM). In the assay with Staphylococcus aureus [12], the MBC50 was determined as 1 µg/mL (≈ 0.69 µM), the MBC90 turned out to be 2 µg/mL (≈ 1.38 µM) and the MBC came out at 0.5 µg/mL (≈ 0.345 µM).

The values above are taken from ChEMBL document CHEMBL1275473, “Activities of ceftobiprole, linezolid, vancomycin, and daptomycin against community-associated and hospital-associated methicillin-resistant Staphylococcus aureus” (2008).
